Experimental data: PMC8859983 (Biomaterials science, 2020)
Entries after “also recorded” stand apart in the source; their conditions may differ.

What was measured:
HT-1080 tumor [1] = assay: Optical in vivo imaging after intratumoral injection; set-up: species or system BALB/c nude mice; conditions: 50 nmol intratumoral, IVIS; for fluorescence in the tumor site: 0.5–6 h post injection
In short: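 Subcutaneous HT-1080 xenografts in nude mice; four groups (n = 3) with similar tumor size. Probe or control given intratumorally at 50 nmol. IVIS imaging of FAM (Ex/Em 492/518 nm) at 0.5, 1, 2, 4.5 and 6 h under 2.5% isoflurane in oxygen (1.5 L min⁻¹). Radiant efficiency quantified at tumor site.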

HUVEC cells = assay: MTT cell cytotoxicity assay; assay type: cell-based, human; conditions: 10 μM to 100 μM, 48 h, Fig. S2
In short: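 HUVEC seeded at 4×10³–5×10³ cells/well and incubated 12 h. Then exposed to test compound at 10–100 μM for 48 h. MTT (5 mg mL⁻¹ stock in PBS) added for 4 h, formazan dissolved in DMSO, absorbance read at 490 nm.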

[2] = molecular target: T1, recombinant human MT1-MMP (Homo sapiens, UniProt P50281); assay: Enzyme kinetics of fluorogenic probes, FRET peptide cleavage assay; assay type: biochemical; conditions: for kcat/Km: specificity constant, 15 nM refolded MT1-MMP, 37 °C, pH 8.0, mean ± SD
In short: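 Refolded His-tagged human MT1-MMP catalytic/hinge construct (E. coli), 15 nM, with 0.5–4.5 μM FRET probes at 37 °C. Initial cleavage rates measured over 28 s. Km and Vmax from Michaelis–Menten fit; kcat = Vmax/[enzyme]. Mean ± SD.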

HT-1080 cells = assay: Cell uptake / cell imaging of probes; assay type: cell-based, human; conditions: for cell uptake: 5 μM probe, 2 h at 37 °C, FAM fluorescence, confocal imaging
In short: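 HT-1080 cells in RPMI 1640 with 10% FBS, penicillin and streptomycin at 37 °C, 5% CO₂. Seeded on glass-bottom dishes overnight, then fresh medium. Incubated with 5 μM probe for 2 h at 37 °C, ± 5 μM GM6001. Washed three times with PBS, fixed 10 min in 4% paraformaldehyde, DAPI-stained, then imaged for FAM fluorescence.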

HT-1080 tumor [3] = assay: Ex vivo tumor imaging and biodistribution after intravenous injection; assay type: in vivo, BALB/c nude mice; conditions: for fluorescence intensity / accumulation in the tumors: tumor cryosections 4.5 h post injection, n = 3 per group
In short: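 BALB/c nude mice (4 weeks old) given 1×10⁶ HT-1080 cells in PBS subcutaneously, right flank. At tumor volume ~0.5–1 cm³, four groups (n = 3) received 50 nmol probe by tail-vein injection. Tumors harvested 4.5 h later, cryosectioned, stained with DiI (membrane) and DAPI (nuclei), and examined by fluorescence microscopy.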

recombinant MT1-MMP = assay: Fluorescence activation; assay type: biochemical, human; conditions: for activation efficiency by MT1-MMP / selectivity for MT1-MMP compared with MMP-2: 1 μM probe; for activation efficiency by MT1-MMP: 15 nM MT1-MMP, 7 min incubation at 37 °C; for selectivity for MT1-MMP compared with MMP-2: 15 nM enzyme, 37 °C
In short: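 Catalysis velocity: FRET probes at 1 μM incubated with 15 nM refolded recombinant MT1-MMP for 7 min at 37 °C. Fluorescence from substrate hydrolysis recorded at the set time.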

[4] = molecular target: T1, recombinant human MT1-MMP; assay: Effect of binding peptide on catalysis of P-1 by MT1-MMP; assay type: biochemical; conditions: binding peptide 0.47 μM to 640 μM, pre-incubated with MT1-MMP
In short: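 His-tagged human MT1-MMP catalytic plus hinge domains (Tyr112–Ile318) expressed in E. coli BL21(DE3)pLysS. Purified on Ni-NTA in urea and refolded by gradient dialysis. Enzyme pre-incubated with binding peptide (0.47–640 μM) before cleavage of FRET peptide substrate. Ex 328/Em 393 nm.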

Substance: (FAM)-PLGLK-(Dabcyl)-AR-(PEG)12-HWKHLHNTKTFL [Probe P-7]
- time to maximum fluorescent intensity at tumor (HT-1080 tumor [1]; Ex/Em 492/518 nm, n = 3 per group): about 1 h
- cytotoxicity (HUVEC cells): low toxicity
- Km value compared with P-5 ([2]; MT1-MMP, Table S1): much higher Km value of P-7 than P-5
- kcat value compared with P-5 ([2]; MT1-MMP, Table S1): higher kcat value than P-5
- cell uptake (HT-1080 cells): much higher cell uptake compared with the control cells MCF-7; also recorded: much higher cell uptake compared with P-8 and P-9
- cell uptake in the presence of MMP inhibitor GM6001 (HT-1080 cells; HT-1080, 5 μM probe, GM6001 5 μM): decreased
- location of the activated probe in frozen tissue slices (HT-1080 tumor [3]; 50 nmol i.v., 4.5 h post injection): located in the cytosol
- fluorescence intensity / accumulation in the tumors (HT-1080 tumor [3]; 50 nmol i.v.): strongest fluorescence intensity
- organs in which the probe was activated (biodistribution) (HT-1080 tumor [3]; 50 nmol, tail vein injection, FAM fluorescence, Fig. S3): predominantly in the tumor, liver, and kidney

Substance: (FAM)-PLGLK-(Dabcyl)-AR-HWKHLHNTKTFL [Probe P-9]
- fluorescence in the tumor site (HT-1080 tumor [1]): hardly detected
- cell uptake (HT-1080 cells): higher cell uptake than P-8
- activation efficiency by MT1-MMP (recombinant MT1-MMP): lower activation efficiency than P-7; also recorded: lower activation efficiency by MT1-MMP than P-8
- selectivity for MT1-MMP compared with MMP-2 (recombinant MT1-MMP): higher selectivity for MT1-MMP compared with MMP-2
- substrate inhibition of MT1-MMP (recombinant MT1-MMP; data not included): induced the substrate inhibition of MT1-MMP at higher concentrations

Substance: (FAM)-PLGLK-(Dabcyl)-AR-NH2 [Probe P-8]
- fluorescence in the tumor site (HT-1080 tumor [1]): hardly detected
- activation efficiency by MT1-MMP (recombinant MT1-MMP): lower activation efficiency than P-7
- selectivity for MT1-MMP compared with MMP-2 (recombinant MT1-MMP): higher selectivity for MT1-MMP compared with MMP-2
- substrate inhibition of MT1-MMP (recombinant MT1-MMP; data not included): induced the substrate inhibition of MT1-MMP at higher concentrations
- fluorescence intensity / accumulation in the tumors (HT-1080 tumor [3]; 50 nmol i.v.): weaker fluorescence intensities

Substance: (Mca)-PLGL-(Dpa)-AR-(PEG)6-HWKHLHNTKTFL [Probe P-4]
- kcat/Km [2]: 4420 ± 370 M⁻¹ s⁻¹

Substance: (Mca)-PLGL-(Dpa)-AR-(PEG)12-HWKHLHNTKTFL [Probe P-5]
- fold decreased Km value compared with control probe P-1 ([2]; MT1-MMP): 5.4 fold
- fold enhanced hydrolysis rate (kcat) compared with control probe P-1 ([2]; MT1-MMP): 2.5 fold
- fold specificity (kcat/Km) to MT1-MMP compared with control probe P-1 ([2]; MT1-MMP): ~14 fold
- kcat/Km [2]: 6150 ± 440 M⁻¹ s⁻¹
- selectivity for MT1-MMP compared with MMP-2 (recombinant MT1-MMP): significantly higher activation folds when incubated with MT1-MMP than with MMP-2

Substance: (Mca)-PLGL-(Dpa)-AR-(PEG)24-HWKHLHNTKTFL [Probe P-6]
- kcat/Km [2]: 1110 ± 90 M⁻¹ s⁻¹

Substance: (Mca)-PLGL-(Dpa)-AR-HWKHLHNTKTFL [Probe P-2]
- probe concentration above which substrate inhibition of MT1-MMP was induced (recombinant MT1-MMP; data not included): higher than 1.5 μM

Substance: (Mca)-PLGL-(Dpa)-AR-NH2 [Probe P-1, reference compound]
- kcat/Km [2]: 450 ± 30 M⁻¹ s⁻¹

Substance: HWKHLHNTKTFL [MT1-AF7p]
- effect on the catalysis of P-1 by the recombinant MT1-MMP [4]: had no effect
